ChEMBL document CHEMBL4808175 (J Med Chem, 2021)

Experiments:
[1] = target: Dual specificity calcium/calmodulin-dependent 3',5'-cyclic nucleotide phosphodiesterase 1A (Homo sapiens, UniProt P54750); assay: Inhibition of recombinant full length GST-tagged PDE1A (unknown origin) expressed in baculovirus infected Sf9 insect cells using TAMRA-cGMP as substrate incubated for 1.5 hrs by IMAP-FP assay
Procedure, shortened: (§1)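 PDE enzymes incubated with compound or vehicle and 50 nM TAMRA-cGMP or FAM-cAMP substrate for 1.5 h at 30 °C. Activity read by IMAP fluorescence polarization. IC50 from 10 concentrations, at least two replicates each, fitted by four-parameter logistic. Dose–response repeated at least twice; mean of at least two experiments.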

[2] = target: cGMP-dependent 3',5'-cyclic phosphodiesterase (Homo sapiens, UniProt O00408); assay: Inhibition of recombinant full length GST-tagged PDE2A (unknown origin) expressed in baculovirus infected Sf9 insect cells using FAM-cAMP as substrate incubated for 1.5 hrs by IMAP-FP assay; procedure, shortened: as §1
Sequence of cGMP-dependent 3',5'-cyclic phosphodiesterase (O00408 whole entry): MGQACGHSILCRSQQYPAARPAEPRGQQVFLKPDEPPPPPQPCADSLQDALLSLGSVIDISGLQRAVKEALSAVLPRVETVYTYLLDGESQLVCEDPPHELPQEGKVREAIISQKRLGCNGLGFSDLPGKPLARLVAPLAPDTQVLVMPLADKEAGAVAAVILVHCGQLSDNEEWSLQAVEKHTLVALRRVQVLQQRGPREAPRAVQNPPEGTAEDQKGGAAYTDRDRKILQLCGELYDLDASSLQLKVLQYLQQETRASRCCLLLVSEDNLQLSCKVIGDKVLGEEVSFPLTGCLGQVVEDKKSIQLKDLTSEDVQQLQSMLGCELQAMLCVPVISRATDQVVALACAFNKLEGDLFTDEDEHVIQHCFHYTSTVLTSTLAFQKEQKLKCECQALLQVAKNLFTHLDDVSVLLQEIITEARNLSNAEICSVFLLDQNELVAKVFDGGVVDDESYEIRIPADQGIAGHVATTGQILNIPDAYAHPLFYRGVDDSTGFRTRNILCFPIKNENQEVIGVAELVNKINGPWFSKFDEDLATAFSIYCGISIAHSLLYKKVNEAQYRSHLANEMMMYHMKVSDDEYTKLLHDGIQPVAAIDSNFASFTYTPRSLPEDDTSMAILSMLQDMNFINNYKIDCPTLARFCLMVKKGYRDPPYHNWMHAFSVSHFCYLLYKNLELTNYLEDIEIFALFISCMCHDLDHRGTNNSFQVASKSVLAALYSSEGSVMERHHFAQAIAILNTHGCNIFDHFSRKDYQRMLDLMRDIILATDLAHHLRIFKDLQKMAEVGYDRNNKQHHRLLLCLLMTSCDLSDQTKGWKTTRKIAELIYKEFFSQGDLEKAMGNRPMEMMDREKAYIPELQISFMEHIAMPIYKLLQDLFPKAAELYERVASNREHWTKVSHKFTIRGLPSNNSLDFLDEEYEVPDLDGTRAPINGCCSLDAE

[3] = target: T1, cGMP-inhibited 3',5'-cyclic phosphodiesterase 3A (Homo sapiens, UniProt Q14432); assay: Inhibition of recombinant GST-tagged PDE3A (669 to end residues) (unknown origin) expressed in baculovirus infected Sf9 insect cells using FAM-cAMP as substrate incubated for 1.5 hrs by IMAP-FP assay; procedure, shortened: as §1
T1 sequence (Q14432 whole entry): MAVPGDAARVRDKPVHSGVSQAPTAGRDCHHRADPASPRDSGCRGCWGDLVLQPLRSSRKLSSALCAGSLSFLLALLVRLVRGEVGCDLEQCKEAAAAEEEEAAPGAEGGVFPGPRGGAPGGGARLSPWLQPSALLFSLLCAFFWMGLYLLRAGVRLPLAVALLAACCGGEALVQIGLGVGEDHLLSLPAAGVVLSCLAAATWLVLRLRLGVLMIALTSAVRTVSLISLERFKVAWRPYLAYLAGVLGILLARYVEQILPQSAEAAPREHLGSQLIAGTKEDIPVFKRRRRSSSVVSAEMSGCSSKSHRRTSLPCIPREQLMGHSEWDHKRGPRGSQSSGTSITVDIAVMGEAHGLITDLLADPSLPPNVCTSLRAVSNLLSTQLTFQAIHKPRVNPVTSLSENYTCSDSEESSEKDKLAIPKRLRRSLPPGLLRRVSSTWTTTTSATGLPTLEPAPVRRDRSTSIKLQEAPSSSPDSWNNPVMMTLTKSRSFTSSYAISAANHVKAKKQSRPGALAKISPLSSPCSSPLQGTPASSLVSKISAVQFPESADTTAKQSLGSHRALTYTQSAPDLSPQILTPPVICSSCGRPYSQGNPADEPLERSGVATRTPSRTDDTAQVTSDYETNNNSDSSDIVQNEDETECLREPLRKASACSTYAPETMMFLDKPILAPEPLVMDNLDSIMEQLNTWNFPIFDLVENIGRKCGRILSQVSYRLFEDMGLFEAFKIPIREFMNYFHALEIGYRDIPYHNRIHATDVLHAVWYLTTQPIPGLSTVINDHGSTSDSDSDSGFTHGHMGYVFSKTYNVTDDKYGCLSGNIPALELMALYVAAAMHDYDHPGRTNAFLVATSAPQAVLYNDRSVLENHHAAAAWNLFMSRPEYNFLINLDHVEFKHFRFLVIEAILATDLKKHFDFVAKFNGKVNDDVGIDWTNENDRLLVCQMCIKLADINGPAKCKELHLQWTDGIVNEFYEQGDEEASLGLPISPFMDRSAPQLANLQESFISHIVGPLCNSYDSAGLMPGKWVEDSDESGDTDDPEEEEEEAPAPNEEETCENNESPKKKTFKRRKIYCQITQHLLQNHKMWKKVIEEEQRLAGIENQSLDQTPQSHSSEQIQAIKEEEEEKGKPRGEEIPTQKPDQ

[4] = target: T1, cGMP-inhibited 3',5'-cyclic phosphodiesterase 3A; assay: Inhibition of recombinant GST-tagged PDE3A (669 to end residues) (unknown origin) expressed in baculovirus infected Sf9 insect cells using TAMRA-cGMP as substrate incubated for 1.5 hrs by IMAP-FP assay; procedure, shortened: as §1
[5] = target: 3',5'-cyclic-AMP phosphodiesterase 4B (Homo sapiens, UniProt Q07343); assay: Inhibition of recombinant full length GST-tagged PDE4B2 (unknown origin) expressed in baculovirus infected Sf9 insect cells using FAM-cAMP as substrate incubated for 1.5 hrs by IMAP-FP assay; procedure, shortened: as §1
Sequence of 3',5'-cyclic-AMP phosphodiesterase 4B (Q07343 whole entry): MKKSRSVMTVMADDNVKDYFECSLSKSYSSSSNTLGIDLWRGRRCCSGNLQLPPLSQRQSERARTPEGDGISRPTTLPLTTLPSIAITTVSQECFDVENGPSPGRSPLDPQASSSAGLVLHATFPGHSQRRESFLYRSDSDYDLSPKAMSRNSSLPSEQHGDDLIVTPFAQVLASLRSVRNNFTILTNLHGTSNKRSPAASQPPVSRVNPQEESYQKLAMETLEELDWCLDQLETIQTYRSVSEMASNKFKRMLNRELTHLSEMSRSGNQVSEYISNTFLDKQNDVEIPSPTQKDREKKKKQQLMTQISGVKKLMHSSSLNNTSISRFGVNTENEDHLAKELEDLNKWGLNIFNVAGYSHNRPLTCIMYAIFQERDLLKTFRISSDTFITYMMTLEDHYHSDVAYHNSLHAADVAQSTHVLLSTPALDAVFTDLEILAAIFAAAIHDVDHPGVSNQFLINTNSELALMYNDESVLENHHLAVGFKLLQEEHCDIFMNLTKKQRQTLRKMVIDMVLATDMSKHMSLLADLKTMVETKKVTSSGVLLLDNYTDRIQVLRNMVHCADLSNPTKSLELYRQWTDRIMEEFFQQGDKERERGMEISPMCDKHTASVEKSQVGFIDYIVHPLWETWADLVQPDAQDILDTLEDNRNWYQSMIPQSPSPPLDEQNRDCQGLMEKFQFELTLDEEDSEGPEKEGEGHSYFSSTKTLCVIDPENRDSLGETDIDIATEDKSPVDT

[6] = target: Cone cGMP-specific 3',5'-cyclic phosphodiesterase subunit alpha' (Homo sapiens, UniProt P51160); assay: Inhibition of recombinant full length GST-tagged PDE6C (unknown origin) expressed in baculovirus infected Sf9 insect cells at 15 uM using TAMRA-cGMP as substrate incubated for 1.5 hrs by IMAP-FP assay relative to control
Sequence of Cone cGMP-specific 3',5'-cyclic phosphodiesterase subunit alpha' (P51160 whole entry): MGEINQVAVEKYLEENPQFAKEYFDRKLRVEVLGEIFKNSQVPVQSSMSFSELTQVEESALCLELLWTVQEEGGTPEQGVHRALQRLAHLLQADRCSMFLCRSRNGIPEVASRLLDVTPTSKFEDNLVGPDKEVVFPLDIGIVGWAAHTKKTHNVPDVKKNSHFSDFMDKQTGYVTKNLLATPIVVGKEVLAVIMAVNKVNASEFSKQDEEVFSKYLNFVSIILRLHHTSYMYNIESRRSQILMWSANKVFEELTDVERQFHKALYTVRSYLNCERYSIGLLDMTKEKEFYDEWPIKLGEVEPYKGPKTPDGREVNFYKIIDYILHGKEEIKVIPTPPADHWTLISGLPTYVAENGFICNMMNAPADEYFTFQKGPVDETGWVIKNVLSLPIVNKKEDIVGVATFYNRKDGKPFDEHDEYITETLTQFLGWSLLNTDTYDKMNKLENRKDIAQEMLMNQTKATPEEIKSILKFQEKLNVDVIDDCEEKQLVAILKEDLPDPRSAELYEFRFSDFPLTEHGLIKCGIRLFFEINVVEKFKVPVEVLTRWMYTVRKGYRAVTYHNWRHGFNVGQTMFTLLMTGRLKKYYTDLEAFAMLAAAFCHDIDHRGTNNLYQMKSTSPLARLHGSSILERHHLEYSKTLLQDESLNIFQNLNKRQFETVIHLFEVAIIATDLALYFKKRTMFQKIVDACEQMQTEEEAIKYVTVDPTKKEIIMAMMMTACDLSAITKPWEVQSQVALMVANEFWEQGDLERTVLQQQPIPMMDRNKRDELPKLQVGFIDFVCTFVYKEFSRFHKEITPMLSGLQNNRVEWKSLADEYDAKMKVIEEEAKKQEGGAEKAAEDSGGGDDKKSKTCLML
Procedure, shortened: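 PDE6 activity measured at a single 15 μM compound concentration with TAMRA-cGMP substrate. Incubated 1.5 h at 30 °C and read by IMAP fluorescence polarization; percent inhibition relative to control.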

[7] = Elimination rate constant in C57BL/6N mouse at 150 mg/kg, po administered as single dose measured up to 8 hrs by LC-MS/MS analysis; format: ADME, organism-based; settings: in vivo
[8] = Observed AUC (0 to infinity) in C57BL/6N mouse at 150 mg/kg, po administered as single dose measured up to 8 hrs by LC-MS/MS analysis; format: ADME, organism-based; parameters: route oral, dose 150 mg/kg, time <=8; settings: in vivo
[9] = Observed clearance in C57BL/6N mouse at 150 mg/kg, po administered as single dose measured up to 8 hrs by LC-MS/MS analysis; format: ADME, organism-based; settings: in vivo
[10] = Toxicity in athymic nude-Foxn1nu mouse assessed as body weight loss at 50 to 150 mg/kg, po bid measured immediately relative to control; format: organism-based; settings: in vivo, dose 50-150 mg/kg
Procedure, shortened: (§2)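 Female athymic nude-Foxn1nu mice, 8–9 weeks, 18–24 g, n=4 per group. Oral gavage at 50, 100 or 150 mg/kg twice daily, or vehicle, for 28 days. Formulation ethanol/water/Maalox (7:3:90, v/v/v). Toxicity signs monitored daily. Body weight recorded daily in week 1, then twice weekly, as percent change from starting weight.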

[11] = Toxicity in athymic nude-Foxn1nu mouse assessed as body weight gain at 50 to 150 mg/kg, po bid for 28 days; format: organism-based; settings: in vivo, 672 h, dose 50-150 mg/kg, time 28 day; procedure, shortened: as §2
[12] = Half life in C57BL/6N mouse at 150 mg/kg, po administered as single dose measured up to 8 hrs by LC-MS/MS analysis; format: ADME, organism-based; settings: in vivo
[13] = human, microsomes, 1 h, 1 µM
[14] = target: High affinity cGMP-specific 3',5'-cyclic phosphodiesterase 9A (Homo sapiens, UniProt O76083); assay: Inhibition of recombinant GST-tagged full length PDE9A2 (unknown origin) expressed in baculovirus infected Sf9 insect cells using substrate incubated for 1.5 hrs by IMAP-FP assay
Sequence of High affinity cGMP-specific 3',5'-cyclic phosphodiesterase 9A (O76083 whole entry): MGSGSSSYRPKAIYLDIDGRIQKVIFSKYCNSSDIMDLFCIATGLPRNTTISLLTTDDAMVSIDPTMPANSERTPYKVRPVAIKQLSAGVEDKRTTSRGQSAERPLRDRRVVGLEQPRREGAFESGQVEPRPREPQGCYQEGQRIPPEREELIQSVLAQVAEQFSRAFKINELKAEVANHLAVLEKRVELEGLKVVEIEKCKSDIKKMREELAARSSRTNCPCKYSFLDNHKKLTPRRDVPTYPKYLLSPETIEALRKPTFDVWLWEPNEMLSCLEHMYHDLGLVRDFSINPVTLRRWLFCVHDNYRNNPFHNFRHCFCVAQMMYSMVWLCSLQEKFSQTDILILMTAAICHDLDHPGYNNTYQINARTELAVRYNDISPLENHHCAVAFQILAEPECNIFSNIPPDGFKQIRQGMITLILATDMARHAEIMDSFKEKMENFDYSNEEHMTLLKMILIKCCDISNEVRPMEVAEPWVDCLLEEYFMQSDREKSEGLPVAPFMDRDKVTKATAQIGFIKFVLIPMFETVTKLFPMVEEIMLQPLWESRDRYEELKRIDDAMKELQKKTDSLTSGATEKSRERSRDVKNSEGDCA

Sequence of Dual specificity calcium/calmodulin-dependent 3',5'-cyclic nucleotide phosphodiesterase 1A (P54750 whole entry): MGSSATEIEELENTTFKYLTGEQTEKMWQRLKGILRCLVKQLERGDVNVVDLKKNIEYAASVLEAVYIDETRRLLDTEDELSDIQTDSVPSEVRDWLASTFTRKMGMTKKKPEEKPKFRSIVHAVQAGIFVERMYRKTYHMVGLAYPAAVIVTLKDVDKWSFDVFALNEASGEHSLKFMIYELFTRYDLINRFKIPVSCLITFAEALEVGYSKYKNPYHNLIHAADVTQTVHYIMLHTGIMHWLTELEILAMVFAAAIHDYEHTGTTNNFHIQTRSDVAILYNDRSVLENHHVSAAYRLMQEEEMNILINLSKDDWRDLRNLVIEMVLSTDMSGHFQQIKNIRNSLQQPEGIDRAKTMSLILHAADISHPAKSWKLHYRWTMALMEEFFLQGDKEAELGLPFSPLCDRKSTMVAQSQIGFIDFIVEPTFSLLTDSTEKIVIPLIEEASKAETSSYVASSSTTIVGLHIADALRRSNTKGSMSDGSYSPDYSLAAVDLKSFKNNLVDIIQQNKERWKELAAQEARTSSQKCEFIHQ

Q: Which IC50 [1] does the source give for COc1c(F)cc(C2CC(C(C)(C)C)=NN2c2ccc(C(=O)N3CCN(C)CC3)cc2)cc1F (centres undefined) here?
A: The IC50 was > 10 µM.

Q: What about the IC50 [2] of the same compound?
A: Its IC50 is > 10 µM.

Q: What about the IC50 [3] of the same compound?
A: The IC50 was > 10 µM.

Q: What about the IC50 [4] of the same compound?
A: Its IC50 is > 10 µM.

Q: And the IC50 [5]?
A: Its IC50 is > 10 µM.

Q: What about the inhibition [6] of the same compound?
A: Its inhibition is 50%.

Q: What about the k el at 8 h [7] of the same compound?
A: Its k el at 8 h is 8.33e-05 s⁻¹.

Q: And the AUC(0-inf) [8]?
A: The AUC(0-inf) was 16200 ng·h/mL.

Q: What about the CL/F [9] of the same compound?
A: Its CL/F is 3.09 mL/min.

Q: And the Activity [10]?
A: Its Activity is < 5%.

Q: What about the Activity [11] of the same compound?
A: Its Activity is “Non-Toxic”.

Q: What about the half-life [12] of the same compound?
A: Its half-life is 2.33 h.

Q: What about the t1/2 [13] of the same compound?
A: The t1/2 was 0.367 h.

Q: And the IC50 [14]?
A: Its IC50 is > 10 µM.
